Most compounds without a hit are left out; they make up all but 6.7% or so of the library.
CHOP inhibitor = CHOP inhibition in unfolded protein response | CHO-K1 CHOP-promoter luciferase, tunicamycin-induced, 15-18 h | inhibition, % at 10 µM | hit rate 3.8% among 220,000;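 active = compounds that reduced the stress-induced luciferase reporter signal by more than about 70% of percent inhibition, limit read from the data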;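 note: 0% = tunicamycin plus vehicle and 100% = wells without tunicamycin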
Beta cell apopt = beta cell apoptosis inhibition; AID 435005; hit rate 0.8% among 300,000; INS-1E cytokine-induced death, ATP luminescence, 48 h; percent of positive-control rescue, neutral wells zero; protection from apoptosis, % (test concentration not listed);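 active = Every replicate reaches about 75%, or at least half do and their mean reaches it too, limit read from the data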;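 note: 0% = cytokine-treated negative control wells and 100% = positive control rescue; higher means more ATP so stronger rescue from cytokine killing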
T cruzi inh = blocks replication of Trypanosoma cruzi; T. cruzi beta-gal in NIH3T3, luminescence, 90 h; inhibition, % (test concentration not listed); hit rate 1.4% among 300,000; AID 1885;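 active = mean inhibition across valid replicates above about 55%, limit read from the data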;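 note: signal also drops with host cell toxicity which is not excluded here; 0% = plate median of DMSO wells and 100% = zero luminescence signal; higher percent means less beta-gal luminescence so fewer parasites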
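Assay system: NIH/3T3 host cells with β-galactosidase reporter T. cruzi; input: 5,000 host fibroblasts per well; compound: single 50 nL compound addition per well in DMSO; timing: ≥90 h infection period, 3 h prior cell attachment; measured by: GalScreen β-gal luminescence, detergent lysis, 60 min; evaluation: percent inhibition of parasite-derived β-gal signal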
GRIN3A LBD mod = NR3A (human) ligand-binding domain modulation | NR3A LBD differential scanning fluorimetry, Tm shift; 0% = protein alone, 100% = glycine-bound protein | Tm shift relative to glycine control, % at 25 µM | hit rate 2.5% among 340,000 | AID 1259313;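 active = melting temperature shift of at least 10% of the positive control shift, at one fixed dose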
PREPL inhibitor = human PREPL enzyme inhibition | Q4J6C6 | recombinant PREPL, fluorescence polarization activity-based probe | inhibition, % at 5.96 µM | hit rate 0.68% among 320,000 | AID 2751; in the data active = inhibition above about 43%;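 note: 0% = enzyme with DMSO and 100% = wells lacking enzyme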
Target sequence (Q4J6C6 whole entry, looked up): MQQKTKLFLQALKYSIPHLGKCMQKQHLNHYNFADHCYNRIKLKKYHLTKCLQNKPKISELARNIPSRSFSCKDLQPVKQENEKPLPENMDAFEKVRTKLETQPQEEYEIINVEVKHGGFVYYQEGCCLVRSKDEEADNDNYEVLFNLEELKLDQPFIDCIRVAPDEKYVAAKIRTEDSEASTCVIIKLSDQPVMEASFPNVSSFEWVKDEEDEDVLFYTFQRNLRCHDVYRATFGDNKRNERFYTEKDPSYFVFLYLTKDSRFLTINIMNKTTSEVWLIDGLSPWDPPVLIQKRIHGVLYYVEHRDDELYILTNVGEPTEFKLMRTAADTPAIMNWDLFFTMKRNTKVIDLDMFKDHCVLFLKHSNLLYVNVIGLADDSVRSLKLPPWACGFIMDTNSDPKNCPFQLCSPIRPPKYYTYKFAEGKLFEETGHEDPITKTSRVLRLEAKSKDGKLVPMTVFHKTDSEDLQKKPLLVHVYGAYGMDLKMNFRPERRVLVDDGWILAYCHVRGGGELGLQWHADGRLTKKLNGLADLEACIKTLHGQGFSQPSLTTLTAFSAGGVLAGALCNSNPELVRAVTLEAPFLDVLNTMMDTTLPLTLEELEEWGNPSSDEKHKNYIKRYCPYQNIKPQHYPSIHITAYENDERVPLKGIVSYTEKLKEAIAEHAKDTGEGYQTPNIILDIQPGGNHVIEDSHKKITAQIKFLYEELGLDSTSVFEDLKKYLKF
CSC inhib = cancer stem cell inhibition; cancer stem cell-like cells viability, luminescence; inhibition, % at 7.5 µM; hit rate 1.1% among 300,000; AID 2717; in the data active = inhibition above about 75%; tested in HMLE shEcad cells
CHOP inh conf = confirmation of CHOP induction inhibitors. inhibition, % at 10 µM. CHO-CHOP promoter luciferase reporter, tunicamycin-induced, luminescence. hit rate 45% among 2,100. shares compounds with CHOP inhibitor;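 active = mean of three repeat readings of reporter signal inhibition above a set limit, cut at about 70% in these data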;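 note: 0% = tunicamycin plus vehicle and 100% = wells lacking tunicamycin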
Active calls of the source: *; u = inconclusive; x = not tested or not shown.

SMILES	CHOP inhibitor	Beta cell apopt	T cruzi inh	GRIN3A LBD mod	PREPL inhibitor	CSC inhib	CHOP inh conf
Cc1nc(C(=O)N2CCC(n3nccc3NC(=O)Nc3ccccc3Cl)CC2)cs1	x	-1.0	6.8	-0.2	7.9	-4.0	x
COc1ccccc1-c1nnc(NC(=O)c2ccc(S(=O)(=O)N(C)Cc3ccccc3)cc2)o1	97.3*	6.1	x	0.3	-6.0	x	97.1*
CC1CCCC(C)N1C(=O)COC(=O)c1ccc2ccccc2n1 (centres undefined)	x	-8.1	x	-2.2	12.7	-7.8	x
Cc1cc(/C=c2/sc3nc4ccccc4n3c2=O)c(C)n1-c1ccccn1	106.6*	23.2	4.1	-0.2	11.5	25.5	118.5*
O=C1c2sc3nc4ccccc4n3c2C(=O)N1c1ccccc1Cl	106.1*	0.6	1.0	-7.2	10.2	17.8	-5.1
COCCCNc1nc(CC(C)C)nc2c1nnn2Cc1ccccc1	x	3.8	10.8	-0.5	1.6	-22.0	x
O=C1C=CC(=O)N1N(c1ccccc1)c1ccccc1	107.2*	-8.0	-15.6	0.7	4.3	63.8	117.8*
Cc1nn(CC(=O)NCCc2ccc(Cl)cc2)c(=O)c2cccn12	x	x	-5.6	2.2	-0.2	-14.0	x
Cc1ccccc1Nc1nnc(SCC(=O)NC(=O)Nc2ccc3c(c2)OCCO3)s1	64.9	-0.9	7.1	x	-2.6	-6.6	x
CC(C)(C)c1ccc(OCC(=O)N/N=C/c2ccc(N3CCOCC3)cc2)cc1	104.7*	-4.3	-11.9	-6.3	64.6*	12.9	64.9
Cc1ccc(C(C)C)c(OCC(=O)NN=C(CCl)CCl)c1	106.2*	0.3	x	x	4.7	10.6	7.6
Cc1c(CCO)c(=O)[nH]n1C(=O)c1ccc(F)cc1	7.4	-2.2	-9.5	2.3	-8.8	-5.9	x
COCCCNC(=O)Cn1c(=O)oc2cc(S(=O)(=O)N3CC(C)CC(C)C3)ccc21 (centres undefined)	x	-9.1	0.7	-1.1	0.1	-21.4	x
CCOc1cccc2sc(N(CCN(C)C)C(=O)c3ccc(Br)s3)nc12	17.5	-0.4	10.1	0.5	-7.8	-15.7	x
Cc1ccc(NC(=O)C2=C(c3ccccc3)S(=O)(=O)CCS2(=O)=O)cc1	109.4*	u	58.0*	14.3*	-6.6	78.7*	69.0
CC(C)(C)C(=O)Cn1ncc(Br)c(Br)c1=O	104.5*	x	61.3*	-2.2	x	x	84.8*
COc1ccccc1NS(=O)(=O)c1cc(C(=O)Nc2ccc(S(=O)(=O)Nc3onc(C)c3C)cc2)ccc1C	x	x	x	2.3	x	x	x
CC(C)(C)c1cc(CN2CCCC(O)C2)c(O)c(C(C)(C)C)c1 (centres undefined)	107.2*	-1.7	-4.9	-5.4	6.7	-10.6	108.7*
CCCCSc1ncnc2c1ncn2C1CCCCO1 (centres undefined)	x	x	x	-1.6	x	x	x
Cc1ccc2oc(-c3cccc(NC(=O)Cn4cnc5c(=O)n(C)c(=O)n(C)c54)c3)nc2c1	103.6*	8.0	12.6	x	-131.6	10.4	68.6
Cc1cc(C)c2nc(SCC(=O)NC(=O)c3cccn3C)cc(C)c2c1	-19.8	-10.1	-3.7	-3.4	-8.0	-19.1	x
O=c1c2ccccc2nc2n1CCN2Cc1ccc(Cl)cc1	98.9*	-13.1	-16.4	2.0	-3.7	-2.0	95.4*
NS(=O)(=O)c1ccc(NC(=S)NC(=O)c2ccc(Br)o2)cc1	-9.9	-3.3	-8.7	5.1	-1.4	-5.5	x
Cc1c(C(=O)N/N=C/c2ccccn2)nnn1-c1nonc1N	x	-1.4	-3.1	1.0	10.4	4.1	x
Cc1nc([N+](=O)[O-])c(Br)n1Cc1ccc(Cl)c(Cl)c1	104.8*	x	43.7	1.6	x	x	3.0
SMILES	CHOP inhibitor	Beta cell apopt	T cruzi inh	GRIN3A LBD mod	PREPL inhibitor	CSC inhib	CHOP inh conf
COc1ccc(N(C)C(=O)c2cn(C)c(=O)c3cc(OC)c(OC)cc23)cc1	x	0.1	-20.5	0.6	6.3	0.4	x
Cc1cc(O)c(Sc2ncn[nH]2)cc1NS(=O)(=O)c1ccc(Cl)cc1	x	-6.1	x	1.1	2.0	x	x
O=C(/C=C/c1ccccc1)NC(=S)NNC(=O)Cc1cccs1	104.0*	12.1	-7.9	-2.4	15.2	2.2	41.1
O=C(CC12CC3CC(CC(C3)C1)C2)N/N=C\c1ccc[nH]1	54.8	-0.5	0.7	-0.9	4.0	2.4	x
CCCn1c(NC(=O)c2cccc(C)c2C)nc2ccccc21	-13.8	21.5	u	-1.7	6.8	46.6	x
Brc1ccc(C2Nc3cccc4cccc(c34)N2)s1	104.4*	-2.4	x	-2.4	8.0	4.2	2.8
CN(C(=O)Cn1nc(C(=O)O)c2ccccc2c1=O)C1CCCCC1	x	-5.2	x	1.8	10.9	-3.0	x
CCCCCCSc1ccc(-c2nc3ccc(C)cn3c2NCc2ccccc2)cc1	x	x	13.2	-4.5	13.4	9.4	x
O=C(N/N=C/c1cccc(F)c1)c1c(O)c2ccccc2[nH]c1=O	104.4*	100.7*	2.7	2.2	4.5	34.5	92.7*
CCCCCCCC(=O)N/N=C/c1ccc(Br)cc1	96.9*	-8.0	6.7	-2.7	-14.2	5.7	131.8*
Cc1ccc(NC(=O)c2c(O)c3ccccc3n(C)c2=O)nc1	97.2*	-2.3	3.5	1.9	-7.1	-14.2	-10.2
C=CCc1cccc(/C=N/NC(=O)CCCNc2ccc(C)cc2)c1O	96.8*	-2.5	-14.3	12.3*	21.2	49.3	74.8*
O=C1C=CC(=O)C(C2=C3C(=O)N(CCc4ccccc4)CC(=O)N3CCC2)=C1	105.4*	-6.1	u	-6.4	17.9	28.8	-229.7
CC/C(=N/Nc1cccc(C)c1)c1cnnc(SC)n1	96.9*	11.5	-3.3	8.6	2.2	7.7	-70.6
O=C(Nc1ccccc1)Nc1cc(OCC(F)(F)F)cc(OCC(F)(F)F)c1	106.7*	x	87.1*	40.7*	x	x	125.5*
Cc1oc(-c2ccc(Cl)cc2)nc1CS(=O)CC(=O)NC1CCCC1 (centres undefined)	x	-2.7	-4.3	-1.2	6.0	-9.1	x
O=C(CN1CCSC1=O)Nc1ccc(N2CCOCC2)cc1	x	x	x	-0.9	x	x	x
Clc1ccc2c(N/N=C/c3ccccc3Br)ccnc2c1	99.7*	43.4	55.5*	4.1	4.5	49.9	76.9*
COc1ccc(C(CNC(=O)CN2C(=O)NC3(CCCC3)C2=O)N(C)C)cc1 (centres undefined)	x	-2.9	0.7	0.7	7.4	x	x
Cc1ccc(-c2cc(C(=O)NCc3cccnc3)no2)cc1	-2.9	1.3	-5.6	-1.2	-1.3	-5.3	x
O=C(O)CC1(CC(=O)Nc2ccc3ccccc3n2)CCCCC1	-4.1	2.2	-16.4	0.5	6.6	0.3	x
CCOC(=O)c1sc(NC(=O)Nc2ccccc2F)nc1C	101.6*	5.8	-2.2	-5.0	0.6	2.2	43.9
O=C1CCC(c2ccc3c(c2)CCC3)=NN1	x	1.2	-2.2	-1.1	-16.1	-7.9	x

Assay outcomes from PubChem BioAssay.
